Source: ChEMBL document CHEMBL1129336, “Ryanodine action at calcium release channels. 2. relation to substituents of the cyclohexane ring” (J Med Chem, 1996)
pIC50, pKi: −log10 of the molar value.

How the values were obtained:
[1] = Inhibition of contraction on electrical stimulation of cardiac muscle using rat right ventricular muscle strips; format: functional, Muscle tissue
Method in brief: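 Physiological function test on intact rat ventricular muscle strips, in which the read-out depends on both tissue penetration and receptor potency. Values are expressed as IC50 from three to five experiments; standard error is reported as percent of the mean.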

[2] = biological target: Ryanodine receptor 1 (Oryctolagus cuniculus) (UniProt P11716); assay: Displacement of [3H]ryanodine from ryanodine receptor(ryr) of rabbit skeletal muscle
Ryanodine receptor 1 (Oryctolagus cuniculus), sequence (P11716 whole entry): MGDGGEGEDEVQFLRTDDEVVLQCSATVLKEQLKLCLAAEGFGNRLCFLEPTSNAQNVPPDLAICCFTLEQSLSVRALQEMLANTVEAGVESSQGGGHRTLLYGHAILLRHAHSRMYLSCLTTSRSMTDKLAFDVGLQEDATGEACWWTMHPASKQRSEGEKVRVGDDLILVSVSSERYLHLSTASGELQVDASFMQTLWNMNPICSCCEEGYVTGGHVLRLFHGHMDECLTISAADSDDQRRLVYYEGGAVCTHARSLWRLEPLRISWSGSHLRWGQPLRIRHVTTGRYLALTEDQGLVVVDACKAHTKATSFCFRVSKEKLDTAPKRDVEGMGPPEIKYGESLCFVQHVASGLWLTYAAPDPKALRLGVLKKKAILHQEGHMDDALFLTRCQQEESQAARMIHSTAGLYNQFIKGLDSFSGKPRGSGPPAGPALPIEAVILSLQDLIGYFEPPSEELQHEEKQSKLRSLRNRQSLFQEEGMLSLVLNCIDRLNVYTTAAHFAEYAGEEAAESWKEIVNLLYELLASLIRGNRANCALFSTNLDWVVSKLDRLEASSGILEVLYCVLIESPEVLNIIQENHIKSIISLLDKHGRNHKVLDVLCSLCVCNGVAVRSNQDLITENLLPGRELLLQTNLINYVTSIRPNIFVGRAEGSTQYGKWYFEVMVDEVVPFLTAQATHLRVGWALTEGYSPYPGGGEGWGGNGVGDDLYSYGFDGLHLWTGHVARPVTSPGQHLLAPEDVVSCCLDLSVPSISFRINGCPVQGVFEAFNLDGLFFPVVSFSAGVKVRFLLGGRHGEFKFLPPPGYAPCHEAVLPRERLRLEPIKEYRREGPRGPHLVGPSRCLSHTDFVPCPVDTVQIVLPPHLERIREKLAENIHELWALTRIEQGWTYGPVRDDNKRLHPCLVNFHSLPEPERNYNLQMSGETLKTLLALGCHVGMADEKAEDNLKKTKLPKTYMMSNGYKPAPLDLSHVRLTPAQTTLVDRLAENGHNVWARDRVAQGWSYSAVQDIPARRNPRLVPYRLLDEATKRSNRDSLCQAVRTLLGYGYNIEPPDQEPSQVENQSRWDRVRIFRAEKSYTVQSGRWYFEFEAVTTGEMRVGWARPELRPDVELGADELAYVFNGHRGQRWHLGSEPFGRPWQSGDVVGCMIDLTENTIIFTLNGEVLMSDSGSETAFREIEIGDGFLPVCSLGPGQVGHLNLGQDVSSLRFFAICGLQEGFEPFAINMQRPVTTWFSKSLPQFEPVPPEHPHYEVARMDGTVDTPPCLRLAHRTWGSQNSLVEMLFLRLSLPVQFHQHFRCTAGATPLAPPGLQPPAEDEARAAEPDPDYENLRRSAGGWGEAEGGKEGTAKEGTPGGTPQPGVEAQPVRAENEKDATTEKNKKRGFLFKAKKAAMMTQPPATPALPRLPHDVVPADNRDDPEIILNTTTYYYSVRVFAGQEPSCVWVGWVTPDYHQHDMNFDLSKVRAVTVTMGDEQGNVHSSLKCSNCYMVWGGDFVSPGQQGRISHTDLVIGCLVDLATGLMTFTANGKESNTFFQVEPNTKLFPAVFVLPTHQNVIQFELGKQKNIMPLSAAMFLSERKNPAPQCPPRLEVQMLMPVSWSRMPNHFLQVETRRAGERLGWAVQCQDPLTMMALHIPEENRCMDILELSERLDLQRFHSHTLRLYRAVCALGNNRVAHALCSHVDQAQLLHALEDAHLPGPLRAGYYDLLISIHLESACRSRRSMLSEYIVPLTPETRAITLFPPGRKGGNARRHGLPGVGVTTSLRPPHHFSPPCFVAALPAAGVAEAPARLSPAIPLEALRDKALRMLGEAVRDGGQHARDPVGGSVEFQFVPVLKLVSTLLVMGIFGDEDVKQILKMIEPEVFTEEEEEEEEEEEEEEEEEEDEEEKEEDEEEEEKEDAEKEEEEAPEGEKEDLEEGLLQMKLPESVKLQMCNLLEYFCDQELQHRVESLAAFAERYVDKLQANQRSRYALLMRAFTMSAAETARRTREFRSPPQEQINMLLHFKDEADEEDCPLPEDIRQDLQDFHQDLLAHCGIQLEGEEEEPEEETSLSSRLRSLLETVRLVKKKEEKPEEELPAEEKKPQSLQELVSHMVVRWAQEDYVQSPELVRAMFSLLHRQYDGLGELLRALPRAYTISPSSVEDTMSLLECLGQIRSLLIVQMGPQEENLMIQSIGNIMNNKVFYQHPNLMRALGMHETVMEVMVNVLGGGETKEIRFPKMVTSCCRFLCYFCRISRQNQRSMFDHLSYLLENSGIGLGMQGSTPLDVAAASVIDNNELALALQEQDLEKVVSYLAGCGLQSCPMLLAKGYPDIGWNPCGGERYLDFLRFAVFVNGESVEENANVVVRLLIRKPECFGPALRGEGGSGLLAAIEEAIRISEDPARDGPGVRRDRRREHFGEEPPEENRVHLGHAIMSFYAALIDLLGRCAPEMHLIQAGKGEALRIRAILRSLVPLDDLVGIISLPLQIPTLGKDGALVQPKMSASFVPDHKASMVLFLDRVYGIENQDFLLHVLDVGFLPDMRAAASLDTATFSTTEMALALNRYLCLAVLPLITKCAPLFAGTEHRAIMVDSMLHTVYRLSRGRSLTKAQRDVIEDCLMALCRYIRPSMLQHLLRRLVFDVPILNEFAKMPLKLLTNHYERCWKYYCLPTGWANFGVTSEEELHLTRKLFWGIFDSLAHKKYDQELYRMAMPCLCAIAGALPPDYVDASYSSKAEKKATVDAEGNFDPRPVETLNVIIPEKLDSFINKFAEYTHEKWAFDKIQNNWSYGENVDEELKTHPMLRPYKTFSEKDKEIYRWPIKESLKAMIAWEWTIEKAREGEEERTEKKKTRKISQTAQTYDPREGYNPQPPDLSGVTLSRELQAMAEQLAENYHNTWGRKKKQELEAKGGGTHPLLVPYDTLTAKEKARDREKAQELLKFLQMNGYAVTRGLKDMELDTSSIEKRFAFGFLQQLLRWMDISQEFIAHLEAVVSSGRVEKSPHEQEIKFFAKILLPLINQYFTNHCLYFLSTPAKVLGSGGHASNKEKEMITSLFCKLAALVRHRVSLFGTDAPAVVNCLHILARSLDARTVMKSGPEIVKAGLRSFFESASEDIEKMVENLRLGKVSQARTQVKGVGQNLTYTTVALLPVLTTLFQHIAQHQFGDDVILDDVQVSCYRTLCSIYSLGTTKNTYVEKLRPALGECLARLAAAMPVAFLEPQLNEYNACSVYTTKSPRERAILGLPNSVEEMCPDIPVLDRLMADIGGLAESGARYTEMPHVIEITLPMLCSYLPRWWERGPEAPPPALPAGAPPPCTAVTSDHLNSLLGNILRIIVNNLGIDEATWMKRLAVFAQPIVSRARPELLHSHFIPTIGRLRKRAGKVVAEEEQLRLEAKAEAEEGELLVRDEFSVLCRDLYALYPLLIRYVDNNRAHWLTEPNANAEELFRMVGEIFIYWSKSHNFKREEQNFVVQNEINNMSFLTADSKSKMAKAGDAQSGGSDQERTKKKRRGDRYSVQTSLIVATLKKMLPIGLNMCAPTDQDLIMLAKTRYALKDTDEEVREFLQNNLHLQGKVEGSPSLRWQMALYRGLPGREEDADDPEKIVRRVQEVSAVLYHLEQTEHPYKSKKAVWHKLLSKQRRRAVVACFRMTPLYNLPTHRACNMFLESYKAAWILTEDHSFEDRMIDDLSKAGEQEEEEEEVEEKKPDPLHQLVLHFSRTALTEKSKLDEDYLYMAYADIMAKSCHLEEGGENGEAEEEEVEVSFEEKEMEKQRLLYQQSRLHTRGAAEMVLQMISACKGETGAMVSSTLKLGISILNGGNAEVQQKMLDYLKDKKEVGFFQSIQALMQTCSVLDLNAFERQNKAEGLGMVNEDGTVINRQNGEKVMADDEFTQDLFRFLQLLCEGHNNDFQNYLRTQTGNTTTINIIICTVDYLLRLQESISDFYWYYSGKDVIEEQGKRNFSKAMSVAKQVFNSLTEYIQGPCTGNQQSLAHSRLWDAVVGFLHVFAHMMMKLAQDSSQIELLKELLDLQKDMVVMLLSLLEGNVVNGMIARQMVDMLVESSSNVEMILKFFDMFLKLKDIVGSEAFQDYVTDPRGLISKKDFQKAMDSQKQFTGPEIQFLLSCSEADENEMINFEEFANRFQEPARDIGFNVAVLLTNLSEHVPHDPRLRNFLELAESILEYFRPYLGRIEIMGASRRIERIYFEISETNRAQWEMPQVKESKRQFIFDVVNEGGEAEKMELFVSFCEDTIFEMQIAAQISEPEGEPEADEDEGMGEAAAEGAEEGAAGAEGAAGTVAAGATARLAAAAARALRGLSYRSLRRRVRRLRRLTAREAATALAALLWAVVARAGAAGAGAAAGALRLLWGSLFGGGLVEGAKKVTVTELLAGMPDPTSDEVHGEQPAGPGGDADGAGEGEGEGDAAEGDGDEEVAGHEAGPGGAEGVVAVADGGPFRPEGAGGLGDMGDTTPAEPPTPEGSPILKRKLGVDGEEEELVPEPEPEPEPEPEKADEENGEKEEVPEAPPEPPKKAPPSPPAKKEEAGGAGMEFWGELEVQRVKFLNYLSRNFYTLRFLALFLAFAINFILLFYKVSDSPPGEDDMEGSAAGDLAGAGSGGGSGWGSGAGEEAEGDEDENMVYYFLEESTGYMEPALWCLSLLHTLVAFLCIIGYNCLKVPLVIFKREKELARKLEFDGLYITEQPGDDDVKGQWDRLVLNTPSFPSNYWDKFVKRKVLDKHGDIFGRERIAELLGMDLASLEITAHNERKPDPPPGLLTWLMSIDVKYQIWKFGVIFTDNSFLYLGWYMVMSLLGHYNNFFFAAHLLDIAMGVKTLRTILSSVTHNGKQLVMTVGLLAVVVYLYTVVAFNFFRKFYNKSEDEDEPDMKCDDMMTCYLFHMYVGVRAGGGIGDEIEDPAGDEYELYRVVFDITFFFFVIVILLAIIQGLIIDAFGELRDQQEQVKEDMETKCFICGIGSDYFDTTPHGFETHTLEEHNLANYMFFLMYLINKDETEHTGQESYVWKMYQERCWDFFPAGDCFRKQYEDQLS
Method in brief: (§1)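 Radioligand displacement assays of [3H]ryanodine binding at the ryanodine receptor, one each on rabbit skeletal muscle, mouse brain and canine ventricle preparations. Values are means of three to five experiments, each run in duplicate; standard error is reported as percent of the mean.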

[3] = Inhibition of the contraction on electrical stimulation of cardiac muscle using rat right ventricular muscle strips; format: functional, tissue-based; conditions: Muscle tissue
Method in brief: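 Contractility test on intact rat ventricular muscle strips. The read-out reflects both tissue penetration and receptor action. Values are means of three to five experiments, expressed as IC50.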

[4] = Inhibitory activity against ryanodine receptor in Mouse brain; format: functional, tissue-based
[5] = Inhibitory activity against ryanodine receptor in rabbit muscle; format: functional, Oryctolagus cuniculus
Method in brief: (§2)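 Ryanodine receptor binding assays on tissue preparations. Values are means of three to five experiments, each run in duplicate. Results are reported as Ki for the cardiac ventricle preparation.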

[6] = biological target: Ryanodine receptor 2 (Mus musculus) (UniProt E9Q401); assay: Displacement of [3H]ryanodine from ryanodine receptor(ryr) of Mouse brain
[7] = biological target: T1, Ryanodine receptor 2 (Canis lupus familiaris) (UniProt Q8WN72); assay: Displacement of [3H]ryanodine binding to ryanodine receptor(ryr) in canine left ventricular membranes; format: cell membranes; method in brief: as §1
T1 sequence (whole entry): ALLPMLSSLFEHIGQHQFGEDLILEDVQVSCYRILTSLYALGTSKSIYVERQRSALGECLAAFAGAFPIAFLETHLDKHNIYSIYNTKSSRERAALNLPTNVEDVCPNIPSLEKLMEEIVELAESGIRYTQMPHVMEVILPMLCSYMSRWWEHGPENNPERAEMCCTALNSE

[8] = biological target: T2, Ryanodine receptor 2 (Canis lupus familiaris, UniProt Q8WN72); assay: Binding affinity towards ryanodine receptor in canine ventrical preparation; method in brief: as §2
T2 sequence (Q8WN72 whole entry): T1 sequence (whole entry)

Work on `CC1=CCC2(O)C3(C)CC4(O)OC2(C1O)C1(O)C3(O)C(OC(=O)c2ccc[nH]2)C(O)(C(C)C)C41C` (stereo not given) yielded a Relative activity [1] of 11 and a Relative activity [2] of 26.

Work on `CC1CCC2(O)C3(C)CC4(O)OC2(C1N)C1(O)C3(O)C(OC(=O)c2ccc[nH]2)C(O)(C(C)C)C41C` (stereo not given) yielded a Relative activity [2] of 68.

Molecule `CC1CCC2(O)C3(C)CC4(O)OC2(C1O)C1(O)C3(O)C(OC(=O)c2ccc[nH]2)C(O)(C(C)C)C41C` (stereo not given) has a Relative activity [1] of 34 and a Relative activity [2] of 97.

Work on `CC(C)[C@@]1(O)[C@@H](OC(=O)c2cc[nH]c2)[C@@]2(O)[C@]3(C)C[C@@]4(O)O[C@@]5([C@H](O)[C@@H](C)CC[C@]35O)[C@@]2(O)[C@@]41C` [RYANODINE] yielded a pIC50 [3] of 7.47, a pIC50 [4] of 8.48 and a pIC50 [5] of 8.46. For the same molecule, the Relative activity [2] was 100 and the Relative activity [6] was 100.

For `CO/N=C1\C(C)CCC2(O)C3(C)CC4(O)OC12C1(O)C3(O)C(OC(=O)c2ccc[nH]2)C(O)(C(C)C)C41C` (stereo not given), the Relative activity [1] was 34, the Relative activity [7] was 17 and the Relative activity [2] was 13.

For `CC(C)[C@@]1(O)[C@@H](OC(=O)c2ccc[nH]2)[C@@]2(O)[C@@]3(C)C[C@]4(O)O[C@@]5([C@H](O)[C@@H](C)CC[C@]35O)[C@@]2(O)[C@@]14C` [RYANODINE], the pKi [8] was 8.74.

`CONC1C(C)CCC2(O)C3(C)CC4(O)OC12C1(O)C3(O)C(OC(=O)c2ccc[nH]2)C(O)(C(C)C)C41C` (stereo not given) gave a Relative activity [1] of 31, a Relative activity [7] of 36 and a Relative activity [2] of 68.

`CC(C)C1(O)C(OC(=O)c2ccc[nH]2)C2(O)C3(C)CC4(O)OC5(CC(O)CCC35O)C2(O)C41C` (stereo not given) showed a Relative activity [1] of 28, a Relative activity [7] of 0.42 and a Relative activity [2] of 0.2.

Molecule `CC(C)C1(O)C(OC(=O)c2ccc[nH]2)C2(O)C3(C)CC4(O)OC5(CCCCC35O)C2(O)C41C` (stereo not given) has a Relative activity [2] of 6.5.

For `CC1CCC2(O)C3(C)CC4(O)OC2(NC1=O)C1(O)C3(O)C(OC(=O)c2ccc[nH]2)C(O)(C(C)C)C41C` (stereo not given), the Relative activity [1] was 11, the Relative activity [7] was 7.4 and the Relative activity [2] was 42.

In the case of `C=C1CCC2(O)C3(C)CC4(O)OC2(C1OC(=O)c1ccccc1)C1(O)C3(O)C(OC(=O)c2ccc[nH]2)C(O)(C(C)C)C41C` (stereo not given), the Relative activity [2] was 3.9.
